Ratio, Retention_time and Drug uptake data for one compound are collected here from ChEMBL document CHEMBL3627597, “Synthesis of Fluorine-Containing Phosphodiesterase 10A (PDE10A) Inhibitors and the In Vivo Evaluation of F-18 Labeled PDE10A PET Tracers in Rodent and Nonhuman Primate” (J Med Chem, 2015).

For data set [1], the system named is Nucleic Acid. Kind of data set: Ratio of drug level in striatum to hippocampus in cynomolgus monkey at 185 to 259 MBq, iv measured at 70 mins by micro PET image analysis. The format is ADME, organism-based, Macaca fascicularis. The following applies: in vivo. The essentials: (§1)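 Adult male cynomolgus macaques (~4–6 kg), three independent PET studies per tracer on a microPET Focus 220. Animals fasted 12 h and anesthetized with ketamine (10 mg/kg) plus glycopyrrolate (0.13 mg/kg) i.m. A 10 min positioning transmission scan and a 45 min attenuation transmission scan were run, then a 3 h dynamic emission scan after venous tracer injection. Regional TACs came from ROIs, expressed as SUV (body weight, injected dose).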

Data set [2] has as its system Nucleic Acid. Kind of data set: Ratio of drug level in striatum to temporal region in cynomolgus monkey at 185 to 259 MBq, iv measured at 40 mins by micro PET image analysis. The format is ADME, organism-based, Macaca fascicularis. The following applies: in vivo. The method, boiled down: as §1
The subject of the next data set is Plasma. Kind of data set: Retention time of the compound in cynomolgus monkey plasma at 185 to 259 MBq, iv by HPLC analysis. The data set is classed as ADME, organism-based, Macaca fascicularis. The essentials: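 Arterial blood (~1.5 mL) drawn at 2, 15, 30, 60 and 90 min p.i. into heparinized syringes, then centrifuged to plasma. Plasma deproteinated with 2 parts ice-cold methanol. Extract run on C-18 HPLC, MeCN/0.1 M ammonium formate pH 4.5, 0.9 mL/min, UV 254 nm. 1-min fractions over 16 min were well-counted and decay-corrected; parent percentage taken from recovered activity.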

The subject of data set [3] is Nucleic Acid. Kind of data set: Ratio of drug level in striatum to cerebellum in cynomolgus monkey at 185 to 259 MBq, iv measured at 40 mins by micro PET image analysis. The format is ADME, organism-based, Macaca fascicularis. The following applies: in vivo. The essentials:
as §1

The subject of another data set is Putamen. Kind of data set: Drug uptake in cynomolgus monkey putamen at 185 to 259 MBq, iv measured over 180 mins by micro PET image analysis. The data set is classed as ADME, organism-based, Macaca fascicularis. The following applies: in vivo, 3 h. The method, boiled down:
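Adult male cynomolgus macaques (~4–6 kg), three studies per tracer, fasted 12 h. Induction with ketamine 10 mg/kg plus glycopyrrolate 0.13 mg/kg i.m. Transmission scans of 10 min for positioning and 45 min for attenuation correction, then a 3 h dynamic microPET emission scan after venous injection of 185 - 259 MBq. ROI time-activity curves expressed as SUV (body weight and injected dose).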

Data set [4] concerns Nucleic Acid. Kind of data set: Ratio of drug level in striatum to cerebellum in cynomolgus monkey at 185 to 259 MBq, iv measured at 70 mins by micro PET image analysis. The following applies: in vivo. The format is ADME, organism-based, Macaca fascicularis. The method, boiled down:
as §1

Data set [5] deals with Nucleic Acid. Kind of data set: Ratio of drug level in striatum to temporal region in cynomolgus monkey at 185 to 259 MBq, iv measured at 70 mins by micro PET image analysis. The data set is classed as ADME, organism-based, Macaca fascicularis. As to conditions: in vivo; call rule not given here. The essentials:
as §1

The next data set concerns Striatum. Kind of data set: Biodistribution in Sprague-Dawley rat striatum at 1.48 to 2.22 MBq, iv measured at 30 mins by gamma counting analysis. The data set is classed as ADME, organism-based. As to conditions: in vivo, 0.5 h. The method, boiled down: (§2)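 Male Sprague-Dawley rats (250 - 400 g), tail-vein injection of 1.48 - 2.22 MBq radiotracer under 2.5% isoflurane in oxygen; n=4 per time point, euthanized at 5, 30 and 60 min p.i. Brain regions obtained by gross dissection; peripheral tissues collected. Samples weighed, gamma-counted against a diluted-injectate standard; %ID/g calculated.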

The subject of data set [6] is Muscle tissue. Kind of data set: Biodistribution in Sprague-Dawley rat muscle at 1.48 to 2.22 MBq, iv measured at 60 mins by gamma counting analysis. The data set is classed as ADME, organism-based. The following applies: in vivo, 1 h. The method, boiled down:
as §2

Another data set deals with Bone. Nature of the data set: Biodistribution in Sprague-Dawley rat bone at 1.48 to 2.22 MBq, iv measured at 60 mins by gamma counting analysis. As to conditions: in vivo, 1 h. The format is ADME, organism-based, Bone element. The method, boiled down: as §2
The next data set deals with Kidney. Kind of data set: Biodistribution in Sprague-Dawley rat kidney at 1.48 to 2.22 MBq, iv measured at 60 mins by gamma counting analysis. The format is ADME, organism-based. The following applies: in vivo, 1 h. The essentials:
as §2

Another data set concerns Brain. Nature of the data set: Biodistribution in Sprague-Dawley rat brain at 1.48 to 2.22 MBq, iv measured at 60 mins by gamma counting analysis. The format is ADME, organism-based. The following applies: in vivo, 1 h. The essentials: as §2
Data set [7] has as its system Nucleic Acid. Kind of data set: Ratio of drug level in striatum to white matter in cynomolgus monkey at 185 to 259 MBq, iv measured at 70 mins by micro PET image analysis. As to conditions: in vivo. The data set is classed as ADME, organism-based, Macaca fascicularis. The method, boiled down:
as §1

Data set [8] has as its system Nucleic Acid. Kind of data set: Ratio of drug level in striatum to midbrain region in cynomolgus monkey at 185 to 259 MBq, iv measured at 40 mins by micro PET image analysis. The data set is classed as ADME, organism-based, Macaca fascicularis, Brain. The following applies: in vivo. The method, boiled down: as §1
Data set [9] concerns Muscle tissue. Kind of data set: Biodistribution in Sprague-Dawley rat muscle at 1.48 to 2.22 MBq, iv measured at 5 mins by gamma counting analysis. The data set is classed as ADME, organism-based. The following applies: in vivo. The essentials:
as §2

Regarding `Cn1cc(-c2ccncc2)c(-c2ccc(OCc3nc4ccccc4cc3OCC[18F])cc2)n1`, the Ratio in the data set on Nucleic Acid [1] is on record as greater than 5; with Nucleic Acid [2], greater than 3; in the data set with Nucleic Acid [3], greater than 3; in the data set on Nucleic Acid [4], greater than 5; with Nucleic Acid [5] it was greater than 5; in the data set on Nucleic Acid [7], greater than 5. Moreover, the Ratio in the data set on Nucleic Acid [8] is reported as greater than 3. Further, the Retention_time with Plasma is listed as 10.5 min. Moreover, the Drug uptake result is listed as “Active” in the data set on Putamen; “Active” in the data set on Striatum; 0.134 % ID/g in the data set with Muscle tissue [6]; 0.224 % ID/g in the data set on Bone; 0.841 % ID/g in the data set on Kidney; 0.149 % ID/g in the data set with Brain. The Drug uptake in the data set on Muscle tissue [9] is on record as 0.166 % ID/g.
